Among the data in ChEMBL document CHEMBL3272137, “Narcotic antagonists. Synthesis and evaluation of some subsituted 1,2,3,4,5,6-hexahydro-1,4:2,6-dimethano-3-benzazocines” (J Med Chem, 1977) are ED50, inhibition and Activity values, retold here.

Series [1] relates to Mus musculus. Nature of the series: Analgesic activity in sc dosed mouse assessed as inhibition of phenylquinone-induced writhing. It counts as functional. The procedure, abridged:
(§1)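 Given subcutaneously as salts in aqueous solution, with doses expressed as free base. ED50 was derived by probit analysis of dose-response data using at least three dose levels and at least six animals per dose level.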

Series [2] relates to Mus musculus. The experiment in a line: Narcotic antagonist activity in mouse assessed as inhibition of oxymorphone-induced straub tail response at 40 mg/kg, sc. The arrangement: dose 40 mg/kg. Type of series: functional, organism-based. The gist of the method: (§2)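 Given subcutaneously as salts in aqueous solution, with dose expressed as free base.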
For series [3], the system named is Mus musculus. The experiment in a line: Toxicity in mouse assessed as convulsion at 80 mg/kg, sc. Type of series: organism-based. Also noted: dose 80 mg/kg, route subcutaneous. Particulars: in vivo. The gist of the method:
as §2

In series [4] the test system is Mus musculus. The experiment in a line: Toxicity in mouse assessed as convulsion at 40 mg/kg, sc. It counts as organism-based. The arrangement: dose 40 mg/kg, route subcutaneous. Particulars: in vivo. The gist of the method: as §2
The subject of series [5] is Mus musculus. The experiment in a line: Analgesic activity in mouse assessed as inhibition of phenylquinone-induced writhing at 40 mg/kg, sc. Type of series: functional, organism-based. The arrangement: dose 40 mg/kg. The procedure, abridged:
as §2
For orientation: An intraperitoneal irritant provokes the stretching counted in writhing tests.

Series [6] has as its system Mus musculus. Nature of the series: Narcotic antagonist activity in sc dosed mouse assessed as inhibition of oxymorphone-induced straub tail response. Type of series: functional. The procedure, abridged:
as §1

In series [7] the test system is Mus musculus. Nature of the series: Narcotic antagonist activity in sc dosed mouse assessed as inhibition of oxymorphone-induced narcosis. It counts as functional. The gist of the method: as §1
Series [8] has as its system Rattus norvegicus. Nature of the series: Narcotic antagonist activity in sc dosed rat assessed as inhibition of morphine-induced analgesic activity by tail flick test. Type of series: functional. The procedure, abridged:
as §1
For orientation: Hot-plate and tail-flick tests time the reaction to a heat stimulus.

Series [9] concerns Mus musculus. The experiment in a line: Toxicity in mouse assessed as tremor at 40 mg/kg, sc. It counts as organism-based. Particulars: in vivo. The arrangement: dose 40 mg/kg, route subcutaneous. The gist of the method:
as §2

The subject of series [10] is Mus musculus. Nature of the series: Toxicity in mouse assessed as depression at 40 mg/kg, sc. Type of series: organism-based. Also noted: dose 40 mg/kg, route subcutaneous. Particulars: in vivo. The gist of the method:
as §2

Active and inactive are the calls of the source. The calls are words filed in the database; no cut-off is given here. Bounds are passed on as bounds.

Usually ED50 stands for the dose that gives a 50% effect, or the effect in half of the subjects. For `CCC12CC3CC(c4ccc(O)cc41)C(C2)N3C` (stereo unspecified), the ED50 in series [1] is 24.3 mg/kg. In addition, the inhibition entry in [2] is “inactive”. In addition, the Activity result in series [3] is “Toxic”.
Regarding `CCC12CC3CC(c4ccc(O)cc41)C(C2)N3` (stereo unspecified), the 50% effective dose (ED50) in [1] came out at 12.9 mg/kg. Moreover, the inhibition result in series [2] was “inactive”. Moreover, the Activity result in series [3] and in series [4] was “Toxic” throughout.
For the compound `CN1CC[C@]23c4c5ccc(O)c4O[C@H]2[C@@H](O)C=C[C@H]3[C@H]1C5` [MORPHINE], the ED50 in series [1] came to 0.26 mg/kg.
In the case of `CC12CC3CC(c4ccc(O)cc41)C(C2)N3CC1CC1` (stereo unspecified), the inhibition entry in [5] was “Active”. The median effective dose (ED50) in series [6] came out at 0.96 mg/kg; in series [7] it was 0.63 mg/kg; in [8], 0.64 mg/kg. In [3], the Activity entry is “Toxic”.
For `CCC12CC3CC(c4ccc(O)cc41)C(C2)N3CC1CCC1` (stereo unspecified), the inhibition entry in series [5] is “inactive”. Also, the results for the 50% effective dose (ED50) in series [6], in [7] and in [8] were 15 mg/kg, 5 mg/kg and 10 mg/kg, respectively. The Activity entry in series [3] and in series [4] was “Toxic” in each case.
Regarding `CC12CC3CC(c4ccc(O)cc41)C(C2)N3` (stereo unspecified), the Activity result in series [3] is reported as “Toxic”.
As for `C=CCN1C2CC3c4ccc(O)cc4C(CC)(C2)CC31` (stereo unspecified), the Activity result in series [9] and in series [3] was “Toxic” in each case. Moreover, the 50% effective dose (ED50) was determined as 20 mg/kg in [1], 8 mg/kg in [6], 1 mg/kg in [7] and 3.3 mg/kg in [8].
For `CN1C2CC3c4ccc(O)cc4C(C)(C2)CC31` (stereo unspecified), in series [1], the 50% effective dose (ED50) was 31.8 mg/kg. For the same compound, the inhibition result in series [2] was “inactive”. Besides, in series [3], the Activity entry was “Toxic”.
Consider `CCC12CC3CC(c4ccc(O)cc41)C(C2)N3CC1CC1` (stereo unspecified), for which the inhibition entry in series [5] was “Active”. In addition, the median effective dose (ED50) in series [6] is 2.24 mg/kg; in series [7], 0.32 mg/kg; in series [8], 0.44 mg/kg. Further, the Activity result in series [3] is “Toxic”.
Take `CC(C)=CCN1CC[C@]2(C)c3cc(O)ccc3C[C@H]1[C@H]2C` [(+)-PENTAZOCINE]: the median effective dose (ED50) in series [1] was determined as 3.7 mg/kg; in [6] it was 12 mg/kg; in series [7], 10.1 mg/kg.
Turning to `C=CCN1CC[C@]23c4c5ccc(O)c4O[C@H]2[C@@H](O)C=C[C@H]3[C@H]1C5` [NALORPHINE], the median effective dose (ED50) in series [1] was found to be 0.77 mg/kg; in [7], 0.58 mg/kg; in [8], 0.38 mg/kg.
With `CCC12CC3CC(c4ccc(O)cc41)C(C2)N3CCC1CC1` (stereo unspecified), the Activity entry in series [10] and in series [3] was “Toxic” throughout. Further, the inhibition result in [5] is “Active”. Further, the ED50 in series [6] and in [8] was over 20 mg/kg throughout.
Consider `CC12CC3CC(c4ccc(O)cc41)C(C2)N3CCC1CC1` (stereo unspecified), for which the inhibition entry in series [5] and in series [2] was “inactive” each time. Moreover, the Activity result in [3] is recorded as “Toxic”.
Consider `CC12CC3CC(c4ccc(O)cc41)C(C2)N3CC1CCC1` (stereo unspecified), for which the inhibition entry in [5] and in series [2] was “inactive” in each case. In addition, in series [3], the Activity entry was “Toxic”.
